IC50 and Activity data for 19 compounds are collected here from ChEMBL document CHEMBL3421547, “Novel myricetin derivatives: Design, synthesis and anticancer activity” (Eur J Med Chem, 2015).

The source made the active and inactive calls. No cut-off for these calls is given here.

The subject of test [1] is Bcap37. The test can be described thus: Cytotoxicity against human Bcap37 cells after 48 hrs by MTT assay. The conditions noted are these: Bcap37, 48 h. In general terms: Tetrazolium assays rely on reduction of a dye to a coloured formazan, in cell work by metabolically active cells.
Test [2] deals with MGC-803. As to the kind of experiment: Cytotoxicity against human MGC803 cells after 48 hrs by MTT assay. To be noted: MGC-803, 48 h.
In test [3] the test system is SGC-7901. As to the kind of experiment: Cytotoxicity against human SGC7901 cells after 48 hrs by MTT assay. The conditions noted are these: SGC-7901, 48 h.
Test [4] has as its system MDA-MB-231. The test can be described thus: Cytotoxicity against human MDA-MB-231 cells after 48 hrs by MTT assay. To be noted: MDA-MB-231, 48 h.
Test [5] deals with Telomerase reverse transcriptase (Homo sapiens, UniProt O14746). The test can be described thus: Inhibition of telomerase in human MDA-MB-231 cells after 24 hrs by TRAP-PCR-ELISA. In kind it is cell-based. A digest of the protocol: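 MDA-MB-231 cells grown in DMEM with 10% FBS plus penicillin/streptomycin, 5 × 10^4 seeded in T25 flasks and allowed to adhere. Treated 24 h at 60, 20, 6.67, 2.22, 0.74, 0.25 and 0.082, with staurosporine included. Lysed in RIPA 30 min on ice, supernatant taken after 12,000 g spin at 4 °C. Telomerase read by TRAP-PCR-ELISA kit at 490 nm; mean ± SD.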
Telomerase reverse transcriptase, sequence (O14746 whole entry): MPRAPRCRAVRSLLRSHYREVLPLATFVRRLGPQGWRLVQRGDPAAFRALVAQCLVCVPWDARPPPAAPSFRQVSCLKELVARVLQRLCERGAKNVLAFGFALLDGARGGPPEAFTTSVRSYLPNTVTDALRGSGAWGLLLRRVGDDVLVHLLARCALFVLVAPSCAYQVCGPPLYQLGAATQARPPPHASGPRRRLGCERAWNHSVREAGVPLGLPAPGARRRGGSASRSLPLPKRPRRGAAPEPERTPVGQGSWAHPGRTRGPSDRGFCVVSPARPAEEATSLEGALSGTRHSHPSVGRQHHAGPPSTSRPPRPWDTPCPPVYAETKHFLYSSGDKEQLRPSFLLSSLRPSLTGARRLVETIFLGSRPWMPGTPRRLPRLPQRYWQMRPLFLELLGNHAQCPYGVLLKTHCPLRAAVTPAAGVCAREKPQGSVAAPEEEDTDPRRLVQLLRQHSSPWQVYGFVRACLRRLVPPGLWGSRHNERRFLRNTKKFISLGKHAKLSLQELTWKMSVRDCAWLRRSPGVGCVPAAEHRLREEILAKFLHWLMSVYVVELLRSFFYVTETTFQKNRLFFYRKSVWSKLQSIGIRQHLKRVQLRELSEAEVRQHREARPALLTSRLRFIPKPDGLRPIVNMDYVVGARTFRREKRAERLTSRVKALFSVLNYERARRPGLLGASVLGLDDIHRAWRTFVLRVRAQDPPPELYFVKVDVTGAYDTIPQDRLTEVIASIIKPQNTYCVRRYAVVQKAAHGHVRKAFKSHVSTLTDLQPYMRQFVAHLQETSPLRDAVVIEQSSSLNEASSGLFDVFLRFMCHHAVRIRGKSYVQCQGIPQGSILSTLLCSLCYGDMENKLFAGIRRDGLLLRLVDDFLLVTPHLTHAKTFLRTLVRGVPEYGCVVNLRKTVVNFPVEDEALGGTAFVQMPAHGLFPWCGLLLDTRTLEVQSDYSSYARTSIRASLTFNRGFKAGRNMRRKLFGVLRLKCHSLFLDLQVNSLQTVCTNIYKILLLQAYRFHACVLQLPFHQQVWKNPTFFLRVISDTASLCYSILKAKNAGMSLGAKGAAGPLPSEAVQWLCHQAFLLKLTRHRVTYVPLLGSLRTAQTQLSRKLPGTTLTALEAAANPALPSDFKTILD

Test [6] deals with MDA-MB-231. As to the kind of experiment: Antiproliferative activity against human MDA-MB-231 cells assessed as cell distortion at 1 to 10 uM after 24 to 72 hrs by inverted microscopic analysis. In kind it is functional, cell-based. A digest of the protocol:
(§1)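 MDA-MB-231 seeded at 3 × 10^4 cells/mL in DMEM with 10% FBS and grown 24 h at 37 °C, 5% CO2. Compounds in DMSO added (final DMSO ≤0.1%) at 1 and 10 concentrations for 24, 48 and 72 h. Morphology observed by inverted microscope and photographed in randomly chosen fields.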

For test [7], the system named is MDA-MB-231. The test can be described thus: Cell cycle arrest in human MDA-MB-231 cells assessed as accumulation at G0/G1 phase at 1 uM after 48 hrs by flow cytometry (reference value: 40.5 +/- 0.38%). Format: functional.
Test [8] has as its system MDA-MB-231. As to the kind of experiment: Cell cycle arrest in human MDA-MB-231 cells assessed as accumulation at S phase at 1 uM after 48 hrs by flow cytometry (reference value: 34.6 +/- 0.31%). In kind it is functional. (In general: Flow cytometry measures light scatter and fluorescence of single cells or particles in a stream.)
Test [9] concerns MDA-MB-231. The test can be described thus: Cell cycle arrest in human MDA-MB-231 cells assessed as accumulation at G2 phase at 1 uM after 48 hrs by flow cytometry (reference value: 34.6 +/- 0.31%). In kind it is functional.
In test [10] the test system is MDA-MB-231. As to the kind of experiment: Down regulation of p65 protein expression in human MDA-MB-231 cells at 1 uM after 48 hrs by Western blotting analysis. In kind it is functional, cell-based. (A western blot detects proteins with antibodies after separation by electrophoresis.)
The subject of test [11] is MDA-MB-231. As to the kind of experiment: Down regulation of TERT protein expression in human MDA-MB-231 cells at 1 uM after 48 hrs by Western blotting analysis. Format: functional, cell-based. The method, boiled down:
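MDA-MB-231 cells treated 48 h, with AZT (3.0 mmol/L) as reference. Cells lysed in RIPA and protein measured by BCA; 30 or 50 total protein run on SDS-PAGE and blotted to PVDF. Primary antibodies applied 1 h in TBS/Tween-20 with 3% Marvel (anti-TERT 1:500, β-actin loading control). HRP secondaries, ECL detection.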

Test [12] deals with MDA-MB-231. The test can be described thus: Antiproliferative activity against human MDA-MB-231 cells assessed as breaking and crack at 1 to 10 uM after 24 to 72 hrs by inverted microscopic analysis. Format: functional, cell-based. A digest of the protocol:
as §1

Broadly, the IC50 is the point on the concentration scale where inhibition reaches its midpoint. Consider `COc1cc(OC)c2c(=O)c(OCC(=O)N/N=C/c3ccc[nH]3)c(-c3cc(OC)c(OC)c(OC)c3)oc2c1`, for which the IC50 stood at 7 µM in [1], 5.61 µM in test [2], 8.73 µM in test [3] and 3.75 µM in [4].

Turning to `COc1cc(OC)c2c(=O)c(OCCCCN3CCCCC3)c(-c3cc(OC)c(OC)c(OC)c3)oc2c1`, the 50% inhibitory concentration (IC50) came out at 2 µM in test [5]; 2.62 µM in test [1]; 26.8 µM in [2]; 6.08 µM in test [3]; 3.03 µM in [4].

In the case of `COc1cc(OC)c2c(=O)c(OCCCCN3CCN(C)CC3)c(-c3cc(OC)c(OC)c(OC)c3)oc2c1`, the IC50 was 4.17 µM in test [1], 12.2 µM in test [2], 6.95 µM in [3] and 3.87 µM in test [4].

Turning to `COc1cc(OC)c2c(=O)c(OCC(=O)N/N=C/c3sccc3C)c(-c3cc(OC)c(OC)c(OC)c3)oc2c1`, the 50% inhibitory concentration (IC50) in test [1] was determined as 8.35 µM; in [2], 7.74 µM; in test [3], 10.2 µM; in test [4] it was 4.47 µM.

Turning to `CCN(CC)CCCCOc1c(-c2cc(OC)c(OC)c(OC)c2)oc2cc(OC)cc(OC)c2c1=O`, the half-maximal inhibitory concentration (IC50) in [5] stood at 40.3 µM; in test [4], 13 µM.

As for `COc1cc(OC)c2c(=O)c(OCCCCN3CCCC3)c(-c3cc(OC)c(OC)c(OC)c3)oc2c1`, the half-maximal inhibitory concentration (IC50) was 18 µM in [1], 18.6 µM in test [2], 26.8 µM in test [3] and 10.4 µM in [4].

On to `COc1cc(OC)c2c(=O)c(OCC(=O)N/N=C/c3ccco3)c(-c3cc(OC)c(OC)c(OC)c3)oc2c1`, for which the outcome in [6], in test [10] and in test [11] was Active. For the same compound, the Activity in test [7] worked out at 44.3%; in [8], 28.4%; in [9], 27.4%. In addition, the 50% inhibitory concentration (IC50) in test [5] was 0.91 µM; in [1], 3.11 µM; in test [2], 6.05 µM; in [3], 5.72 µM; in test [4] it was 1.86 µM.

In the case of `COc1cc(OC)c2c(=O)c(OCCCCN3CCOCC3)c(-c3cc(OC)c(OC)c(OC)c3)oc2c1`, the half-maximal inhibitory concentration (IC50) was 5.24 µM in test [1], 20.6 µM in test [2], 12.5 µM in test [3] and 4.17 µM in test [4].

Turning to `CC[n+]1c(-c2ccccc2)c2cc(N)ccc2c2ccc(N)cc21` [HOMIDIUM BROMIDE], the IC50 in test [5] stood at 2.33 µM.

Regarding `COc1cc(OC)c2c(=O)c(OCCCN3CCCC3)c(-c3cc(OC)c(OC)c(OC)c3)oc2c1`, the results for the IC50 in test [5] and in [2] were 28.9 µM and 32.1 µM, respectively.

As for `COc1cc(OC)c2c(=O)c(OCC(=O)N/N=C/c3ccccc3F)c(-c3cc(OC)c(OC)c(OC)c3)oc2c1`, the IC50 in test [5] was found to be 1.82 µM; in test [1] it was 4.09 µM; in test [2], 2.78 µM; in [3], 7.72 µM; in [4] it was 3.4 µM.

Consider `COc1cc(OC)c2c(=O)c(OCCCN3CCN(C)CC3)c(-c3cc(OC)c(OC)c(OC)c3)oc2c1`, for which the 50% inhibitory concentration (IC50) in test [5] was determined as 19.7 µM; in [1] it was 38 µM; in test [4], 30.1 µM.

On to `CCN(CC)CCCOc1c(-c2cc(OC)c(OC)c(OC)c2)oc2cc(OC)cc(OC)c2c1=O`, for which the IC50 in [5] amounted to 35.7 µM; in test [1], 43 µM; in test [2], 40.2 µM; in [3], 56.9 µM.

Regarding `COc1cc(OC)c2c(=O)c(OCCCN3CCOCC3)c(-c3cc(OC)c(OC)c(OC)c3)oc2c1`, the 50% inhibitory concentration (IC50) was found to be 4.68 µM in test [1], 21 µM in test [2], 11.2 µM in test [3] and 2.9 µM in test [4].

With `COc1cc(OC)c2c(=O)c(OCC(=O)N/N=C/c3ccccn3)c(-c3cc(OC)c(OC)c(OC)c3)oc2c1`, the concentration for half-maximal inhibition (IC50) in test [1] came out at 18.8 µM; in test [2], 15.3 µM; in test [3], 16.2 µM; in test [4], 9.89 µM.

With `C/C(=C\C(=O)Nc1ccccc1C(=O)O)c1ccc2ccccc2c1`, the 50% inhibitory concentration (IC50) in test [5] was 0.17 µM.

Consider `COc1cc(OC)c2c(=O)c(OCCCN3CCCCC3)c(-c3cc(OC)c(OC)c(OC)c3)oc2c1`, for which the concentration for half-maximal inhibition (IC50) in test [5] came out at 3.07 µM; in [1], 2.96 µM; in test [2] it was 10 µM; in test [3], 16.5 µM; in test [4] it was 2.16 µM.

With `COc1cc(OC)c2c(=O)c(OCC(=O)N/N=C/c3ccc(C)cc3)c(-c3cc(OC)c(OC)c(OC)c3)oc2c1`, the concentration for half-maximal inhibition (IC50) in test [1] worked out at 5.17 µM; in test [2], 3.51 µM; in test [3] it was 10.1 µM; in test [4], 4.57 µM.

Take `COc1cccc2c1C(=O)c1c(O)c3c(c(O)c1C2=O)C[C@@](O)(C(=O)CO)C[C@@H]3O[C@H]1C[C@H](N)[C@H](O)[C@H](C)O1` [DOXORUBICIN]: the result in test [12] was Active. For the same compound, the 50% inhibitory concentration (IC50) in [1] came out at 2.87 µM; in test [2], 3.22 µM; in test [3], 3.5 µM; in test [4] it was 2.01 µM.
